In publication PMC10345485 (Saudi Pharmaceutical Journal : SPJ, 2023):
Several values for one entry are separate records, joined by “and”; a condition that tells them apart may be missing. Equal entries are not always repeated.

Each compound was assayed against urease (Canavalia ensiformis, UniProt P07374) (assay: Urease inhibition assay). Details: IC50 (µM) ± SEM, in-vitro urease inhibition.
Format: biochemical
Summary of the method: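 Test compound and enzyme preincubated in pH 6.8 phosphate buffer for 10 min at 37 °C. Phenol and alkali reagents then added. Absorbance read at 625 nm. Percent inhibition calculated as (control absorbance − sample absorbance)/control absorbance × 100. Run in triplicate, with a standard urease inhibitor as positive control. Values given ± SEM.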

Chain of urease (P07374 whole entry, looked up): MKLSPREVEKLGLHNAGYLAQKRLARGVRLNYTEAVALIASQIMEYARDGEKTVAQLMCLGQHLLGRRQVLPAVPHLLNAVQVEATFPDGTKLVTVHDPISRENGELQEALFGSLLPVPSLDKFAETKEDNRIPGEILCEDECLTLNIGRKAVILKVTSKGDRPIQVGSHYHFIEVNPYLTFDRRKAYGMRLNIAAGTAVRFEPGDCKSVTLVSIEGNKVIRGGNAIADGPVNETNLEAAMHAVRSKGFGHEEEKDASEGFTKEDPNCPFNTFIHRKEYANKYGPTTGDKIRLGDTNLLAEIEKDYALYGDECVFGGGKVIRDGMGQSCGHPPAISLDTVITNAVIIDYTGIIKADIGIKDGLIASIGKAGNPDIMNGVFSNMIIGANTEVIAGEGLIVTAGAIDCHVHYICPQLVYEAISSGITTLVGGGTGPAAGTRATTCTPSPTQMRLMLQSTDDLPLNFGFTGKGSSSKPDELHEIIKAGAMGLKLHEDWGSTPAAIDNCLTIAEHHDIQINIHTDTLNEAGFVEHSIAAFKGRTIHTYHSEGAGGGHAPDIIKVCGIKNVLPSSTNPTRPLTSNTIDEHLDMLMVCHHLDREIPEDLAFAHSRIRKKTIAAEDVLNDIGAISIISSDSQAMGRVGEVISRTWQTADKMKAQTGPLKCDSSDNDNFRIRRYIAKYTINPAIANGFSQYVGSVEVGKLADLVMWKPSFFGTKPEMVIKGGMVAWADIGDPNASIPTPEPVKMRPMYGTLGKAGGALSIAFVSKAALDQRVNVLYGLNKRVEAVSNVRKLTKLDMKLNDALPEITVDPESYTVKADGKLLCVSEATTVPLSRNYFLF

Row | IC50 | Structure (SMILES)
1 | 22.2 ± 0.42 µM | Clc1ccc(C=NN=C(Cc2ccccc2)c2ccccc2)c(Cl)c1 [Compound 3, 1-(2,4-dichlorobenzylidene)-2-(1,2-diphenylethylidene)hydrazine]
2 | 26.11 ± 0.22 µM | O=[N+]([O-])c1ccc(C=NN=C(Cc2ccccc2)c2ccccc2)cc1 [Compound 4, 1-(1,2-diphenylethylidene)-2-(4-nitrobenzylidene)hydrazine]
3 | 34.3 ± 0.65 µM | O=[N+]([O-])c1ccc(O)c(C=NN=C(Cc2ccccc2)c2ccccc2)c1 [Compound 5, 1-(1,2-diphenylethylidene)-2-(2-hydroxy-5-nitrobenzylidene)hydrazine]
4 | 28.11 ± 0.22 µM | Clc1ccc(C=NN=C(Cc2ccccc2)c2ccccc2)cc1 [Compound 6, 1-(4-chlorobenzylidene)-2-(1,2-diphenylethylidene)hydrazine]
5 | 45.9 µM and 48.3 µM | CSc1ccc(C=NN=C(Cc2ccccc2)c2ccccc2)cc1 [Compound 7, 1-(1,2-diphenylethylidene)-2-(4-(methylthio)benzylidene)hydrazine]
6 | 47.9 µM and 45.9 µM | Cc1ccc(C=NN=C(Cc2ccccc2)c2ccccc2)cc1 [Compound 8, 1-(1,2-diphenylethylidene)-2-(4-methylbenzylidene)hydrazine]
7 | 48.3 µM and 47.9 µM | Oc1ccc(C=NN=C(Cc2ccccc2)c2ccccc2)cc1 [Compound 9, 1-(1,2-diphenylethylidene)-2-(4-hydroxybenzylidene)hydrazine]
